These results are taken from ChEMBL document CHEMBL1140160, “Evidence for the mechanism of action of the antifungal phytolaccoside B isolated from Phytolacca tetramera Hauman” (J Nat Prod, 2008).

The test system of data set [1] is Saccharomyces cerevisiae. As to the kind of experiment: Effect on (1->3)-beta-D-glucan synthase-mediated [14C]-Glucose incorporation in Saccharomyces cerevisiae assessed as residual activity after 30 mins. Put shortly:
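Membrane fraction (18000g pellet) from early-log S. cerevisiae MATa trp1 ura3 leu2 his3 pep4::HIS3 nuc1::LEU2 broken with glass beads; 15 µg protein in 40 µL; compound 20 µg/assay added in MeOH; [14C]-glucose incorporation into insoluble glucan; 30 min at 30 °C, stopped with 10% TCA; duplicates; papulacandin B as standard.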

Data set [2] relates to Aspergillus niger. As to the kind of experiment: Antifungal activity against Aspergillus niger ATCC 9029 after 48 hrs by spectrophotometry. In kind it is functional. The conditions noted are these: ATCC 9029, 48 h.
For data set [3], the system named is Candida albicans. As to the kind of experiment: Antifungal activity against Candida albicans ATCC 10231 after 48 hrs by spectrophotometry. The data set is classed as functional. The conditions noted are these: ATCC 10231, 48 h; for MIC: read-out: MIC100.
Data set [4] concerns Saccharomyces cerevisiae. As to the kind of experiment: Antifungal activity against Saccharomyces cerevisiae ATCC 9763 after 48 hrs by sorbitol protection assay by spectrophotometry. The note with it: ATCC 9763, 48 h; for MIC: read-out: MIC100. The data set is classed as functional. In short, it runs like this: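 S. cerevisiae ATCC 9763 by the standard broth microdilution procedure, run on duplicate plates of 2-fold dilutions, one plate with 0.8 M sorbitol added to every well as osmotic support; MICs read at 2 and 7 days.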

In data set [5] the test system is Cryptococcus neoformans. As to the kind of experiment: Antifungal activity against Cryptococcus neoformans ATCC 32264 after 48 hrs by spectrophotometry. The data set is classed as functional. The conditions noted are these: ATCC 32264, 48 h; for MIC: read-out: MIC100.
The subject of data set [6] is Aspergillus fumigatus. As to the kind of experiment: Antifungal activity against Aspergillus fumigatus ATCC 26934 after 48 hrs by spectrophotometry. In kind it is functional. The note with it: ATCC 26934, 48 h, read-out: MIC100.
Data set [7] concerns Aspergillus flavus. The data set is described as follows: Antifungal activity against Aspergillus flavus ATCC 9170 after 48 hrs by spectrophotometry. In kind it is functional. The note with it: ATCC 9170, 48 h, read-out: MIC100.
A short description of data set [8]: Hemolytic effect in erythrocytes upto 120 mins by spectrophotometry. The data set is classed as ADME, cell-based. The conditions noted are these: erythrocyte, 2 h. Put shortly:
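Heparinized human red blood cells washed three times in isotonic PBS pH 7.0, made into a 4% suspension in sterile 5% glucose. Compound from DMSO stock diluted in 5% glucose to final 188 to 9 µM; incubated at 37 °C. Released haemoglobin read at 540 nm. LC100 is the lowest concentration giving complete lysis (clearing). DMSO alone served as the vehicle control.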

Data set [9] relates to Neurospora crassa. As to the kind of experiment: Antifungal activity against Neurospora crassa ATCC 9279 after 48 hrs by spectrophotometry. In kind it is functional. The conditions noted are these: ATCC 9279, 48 h, read-out: MIC100.
The target in data set [10] is T1, Chitin synthase 1 (Saccharomyces cerevisiae S288c) (UniProt P08004).
T1 sequence (whole entry): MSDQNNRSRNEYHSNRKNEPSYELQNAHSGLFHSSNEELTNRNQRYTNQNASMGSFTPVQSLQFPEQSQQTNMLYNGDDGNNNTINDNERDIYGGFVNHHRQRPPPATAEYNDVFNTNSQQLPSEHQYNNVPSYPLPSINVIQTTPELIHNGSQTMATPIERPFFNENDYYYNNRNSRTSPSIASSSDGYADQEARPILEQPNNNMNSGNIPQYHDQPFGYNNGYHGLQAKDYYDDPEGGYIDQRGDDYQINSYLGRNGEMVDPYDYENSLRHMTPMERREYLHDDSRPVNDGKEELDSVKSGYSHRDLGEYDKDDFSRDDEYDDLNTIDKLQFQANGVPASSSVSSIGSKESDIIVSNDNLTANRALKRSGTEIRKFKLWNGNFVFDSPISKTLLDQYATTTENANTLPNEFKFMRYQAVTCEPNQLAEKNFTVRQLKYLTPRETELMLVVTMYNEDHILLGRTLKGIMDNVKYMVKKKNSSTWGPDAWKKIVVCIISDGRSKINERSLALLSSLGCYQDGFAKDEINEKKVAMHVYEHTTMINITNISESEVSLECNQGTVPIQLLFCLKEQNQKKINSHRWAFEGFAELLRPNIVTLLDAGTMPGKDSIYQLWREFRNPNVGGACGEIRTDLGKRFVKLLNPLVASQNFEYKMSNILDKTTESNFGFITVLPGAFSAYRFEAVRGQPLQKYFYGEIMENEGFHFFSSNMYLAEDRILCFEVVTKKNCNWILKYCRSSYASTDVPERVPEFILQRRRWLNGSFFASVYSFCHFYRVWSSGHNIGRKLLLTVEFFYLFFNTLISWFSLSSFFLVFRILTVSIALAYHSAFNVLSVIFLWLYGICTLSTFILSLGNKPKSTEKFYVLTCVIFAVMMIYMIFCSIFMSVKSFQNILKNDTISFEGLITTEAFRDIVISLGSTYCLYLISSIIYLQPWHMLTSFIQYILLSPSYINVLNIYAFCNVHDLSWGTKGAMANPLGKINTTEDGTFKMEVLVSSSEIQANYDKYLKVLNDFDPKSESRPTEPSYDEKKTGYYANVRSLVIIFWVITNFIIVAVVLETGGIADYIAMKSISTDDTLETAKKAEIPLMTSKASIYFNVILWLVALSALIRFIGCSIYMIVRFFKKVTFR
The data set is described as follows: Effect on chitin synthase 1-mediated incorporation of [14C]N-acetylglucosamine in Saccharomyces cerevisiae assessed as residual activity after 90 mins.

Data set [11] has as its target T1, Chitin synthase 1 (Saccharomyces cerevisiae S288c). The data set is described as follows: Effect on chitin synthase 1-mediated incorporation of [14C]N-Acetylglucosamine in Saccharomyces cerevisiae assessed as residual activity after 90 mins in presence of trypsin. In short, it runs like this:
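Same S. cerevisiae membrane fraction, 30 µg protein in 50 µL; compound 20 µg/assay in MeOH; zymogen activated by trypsin (2 µL of 0.25 µg/µL, 15 min, 30 °C) then stopped with trypsin inhibitor; [14C]-N-acetylglucosamine incorporation into chitin over 90 min at 30 °C, stopped with 10% TCA; duplicates; nikkomycin Z as reference.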

Data set [12] deals with Neurospora crassa. The data set is described as follows: Antifungal activity against Neurospora crassa assessed as increase in thickness of hyphae relative to control at 37 uM. The data set is classed as functional, organism-based. Put shortly:
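N. crassa ATCC 9279, 1 × 10^5 spores/mL, grown 24 h at 28 °C with shaking (145 rpm) in YEPD with or without 37 µM. Mycelium fixed in 4% glutaraldehyde in 0.1 M cacodylate, OsO4 and KMnO4 treated, acetone-dehydrated, Spurr-embedded; ultrathin sections stained with uranyl acetate and Reynolds solution; wall thickness measured by transmission electron microscopy.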

In data set [13] the test system is Saccharomyces cerevisiae. The data set is described as follows: Antifungal activity against Saccharomyces cerevisiae assessed as increase in cellular leakage at 74 uM relative to sodium dodecyl sulphate at 6-48 hrs using spectrophotometry. In kind it is functional. Put shortly:
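S. cerevisiae ATCC 9763 grown with shaking at 30 °C to early stationary phase, washed twice, diluted to (3-5) × 10^7 cells/mL in cold MOPS buffer pH 6.0; compound at final 74 µM; 2% SDS set as 100% leakage; incubated at 30 °C and sampled at 6, 12, 24 and 48 h; supernatant absorbance at 260 nm; means of at least two independent assays; Student's test.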

The subject of data set [14] is Saccharomyces cerevisiae. The data set is described as follows: Antifungal activity against Saccharomyces cerevisiae assessed as binding to membrane ergosterol in presence of exogenous ergosterol. The data set is classed as functional, organism-based.
In data set [15] the target is T1, Chitin synthase 1 (Saccharomyces cerevisiae S288c). As to the kind of experiment: Enhancement of chitin synthase 1 activity in Saccharomyces cerevisiae assessed as increase in amount of cell wall chitin at 37 uM by calcofluor staining. In short, it runs like this:
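Exponentially growing S. cerevisiae ATCC 9763 in YEPD, untreated or exposed to 37 µM, washed and stained with Calcofluor white (20 µM final, 5 min, rt); fluorescence around mother and daughter cell surfaces examined by UV fluorescence microscopy, 400×, same exposure times.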

Data set [16] has the same target. The data set is described as follows: Enhancement of chitin synthase 1 activity in Saccharomyces cerevisiae assessed as increase in amount of cell wall chitin at 100 mg by Reissig method. In short, it runs like this: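 Untreated and 37 µM-treated S. cerevisiae cells (100 mg each) extracted with 6% KOH for 90 min, digested with chitinase and glusulase; N-acetylglucosamine measured by the Reissig reaction (potassium tetraborate, boiling 3 min, DMAB 20 min at 36-38 °C), absorbance at 585 nm; NAG as standard.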

Data set [17] concerns the target Chitin synthase 1 (Neurospora crassa OR74A) (UniProt P29070). The data set is described as follows: Enhancement of chitin synthase 1 activity in Neurospora crassa assessed as increase in amount of cell wall chitin at 37 uM by calcofluor staining. Put shortly:
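Exponentially growing N. crassa ATCC 9279 hyphae in YEPD liquid medium, untreated or exposed to 37 µM, washed and stained with Calcofluor white (20 µM final, 5 min, rt), washed; chitin visualised as bluish fluorescence under UV by fluorescence microscopy, 400×, same exposure times.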

Data set [18] has the same target. As to the kind of experiment: Enhancement of chitin synthase 1 activity in Neurospora crassa assessed as increase in cell wall thickness at 37 uM by transmission electron microscopy.

Values after ≈ are worked out from the molar mass of the structure shown. Active and inactive are the calls of the source. A value given as a limit tells only on which side of the number the result lay.

Chitin synthase 1 (Neurospora crassa OR74A), sequence (P29070 whole entry): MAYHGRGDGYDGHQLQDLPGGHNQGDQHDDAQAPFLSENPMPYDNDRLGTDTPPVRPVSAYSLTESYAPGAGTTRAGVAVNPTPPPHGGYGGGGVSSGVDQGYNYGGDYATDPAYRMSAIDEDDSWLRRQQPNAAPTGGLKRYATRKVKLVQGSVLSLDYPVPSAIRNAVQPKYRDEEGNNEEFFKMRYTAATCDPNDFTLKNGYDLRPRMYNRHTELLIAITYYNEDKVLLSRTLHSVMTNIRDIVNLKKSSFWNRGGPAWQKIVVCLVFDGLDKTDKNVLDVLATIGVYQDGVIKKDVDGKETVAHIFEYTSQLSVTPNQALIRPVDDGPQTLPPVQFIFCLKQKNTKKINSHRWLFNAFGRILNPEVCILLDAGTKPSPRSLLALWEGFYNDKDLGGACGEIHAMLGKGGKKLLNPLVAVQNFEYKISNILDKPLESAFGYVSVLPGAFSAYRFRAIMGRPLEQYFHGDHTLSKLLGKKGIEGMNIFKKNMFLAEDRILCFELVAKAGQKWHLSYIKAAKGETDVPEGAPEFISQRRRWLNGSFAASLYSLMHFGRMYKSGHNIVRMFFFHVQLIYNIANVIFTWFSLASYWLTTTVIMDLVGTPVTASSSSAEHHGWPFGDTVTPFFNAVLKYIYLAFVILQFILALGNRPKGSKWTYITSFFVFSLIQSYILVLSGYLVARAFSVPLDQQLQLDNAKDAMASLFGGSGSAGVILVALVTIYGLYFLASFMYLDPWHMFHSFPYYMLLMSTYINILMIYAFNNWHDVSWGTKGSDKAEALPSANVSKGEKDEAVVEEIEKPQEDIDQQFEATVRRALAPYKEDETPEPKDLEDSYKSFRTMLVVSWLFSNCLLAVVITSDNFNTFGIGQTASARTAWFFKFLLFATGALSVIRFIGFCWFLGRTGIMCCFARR

As to `CCC(O)/C=C/C=C/C=C/C(=O)OC[C@H]1O[C@@H](O[C@H]2[C@H](OC(=O)/C=C/C=C/CC(O)/C(C)=C/C=C/CCC(C)CC)[C@@H](O)[C@@]3(OCc4cc(O)cc(O)c43)O[C@@H]2CO)[C@H](O)[C@@H](O)[C@H]1O` (stereo partly drawn), the Activity in [1] was determined as 5%.
For the compound `C[C@@H]1[C@H](O)[C@@H](C)/C=C/C=C/C=C/C=C/C=C/C=C/C=C/[C@H](O[C@@H]2O[C@H](C)[C@@H](O)[C@H](N)[C@@H]2O)C[C@@H]2O[C@](O)(C[C@@H](O)C[C@@H](O)[C@H](O)CC[C@@H](O)C[C@@H](O)CC(=O)O[C@H]1C)C[C@H](O)[C@H]2C(=O)O` [AMPHOTERICIN B], the MIC was 0.5 µM (≈ 0.462 µg/mL) in data set [2] (read-out: MIC100); 0.84 µM (≈ 0.776 µg/mL) in data set [3]; 1.62 µM (≈ 1.5 µg/mL) in data set [4]; 0.27 µM (≈ 0.25 µg/mL) in data set [5]; 0.5 µM (≈ 0.462 µg/mL) in data set [6]; 0.5 µM (≈ 0.462 µg/mL) in data set [7]. Also, the MIC in [9] turned out to be 1 µM (≈ 0.924 µg/mL). Also, the LC100 in data set [8] was determined as 13.5 µM.
As for `CC(=O)N1CCN(c2ccc(OCC3COC(Cn4ccnc4)(c4ccc(Cl)cc4Cl)O3)cc2)CC1` (stereo not drawn) [KETOCONAZOLE], the MIC came out at 0.25 µM (≈ 0.133 µg/mL) in data set [2] (read-out: MIC100); 1 µM (≈ 0.531 µg/mL) in data set [3]; 1 µM (≈ 0.531 µg/mL) in data set [4]; 0.5 µM (≈ 0.266 µg/mL) in data set [5]; 0.13 µM (≈ 0.0691 µg/mL) in data set [6]; 0.5 µM (≈ 0.266 µg/mL) in data set [7]. In addition, the MIC in data set [9] was found to be 2 µM (≈ 1.06 µg/mL).
One may read the MFC as the smallest concentration meeting the test's criterion for killing the fungus. Higher therefore signals less potent killing. By MIC50 is commonly meant an inhibitory concentration at the 50% level, which refers to growth in some studies and to a panel of isolates in others. Read a low MIC50 as higher susceptibility. The MIC80 is an inhibitory concentration at the 80% level, which refers to growth in some studies and to a panel of isolates in others. A high value points to lower susceptibility. Regarding `COC(=O)[C@@]1(C)CC[C@]2(C(=O)O)CC[C@]3(C)C(=CC[C@@H]4[C@@]5(C)C[C@H](O)[C@H](O[C@@H]6OC[C@@H](O)[C@H](O)[C@H]6O)[C@@](C)(CO)[C@@H]5CC[C@]43C)[C@@H]2C1` [PHYTOLACCOSIDE B], the MIC in data set [2] (read-out: MIC) is 188 µM (≈ 125 µg/mL); in data set [3], 74 µM (≈ 49.2 µg/mL); in data set [4], 74 µM (≈ 49.2 µg/mL); in data set [5], 112 µM (≈ 74.5 µg/mL); in data set [6], 188 µM (≈ 125 µg/mL); in data set [7], 74 µM (≈ 49.2 µg/mL). Further, in data set [9], the MIC amounted to 74 µM (≈ 49.2 µg/mL). The MFC in data set [3] came to 150 µM (≈ 99.7 µg/mL); in data set [4], 150 µM (≈ 99.7 µg/mL); in [5], 112 µM (≈ 74.5 µg/mL). Besides, the MIC50 in data set [3] was determined as 74 µM (≈ 49.2 µg/mL); in data set [4], 18 µM (≈ 12 µg/mL); in data set [5], 9 µM (≈ 5.98 µg/mL). For the same compound, the values for the MIC80 in data set [3], in data set [4] and in [5] were 74 µM (≈ 49.2 µg/mL), 37 µM (≈ 24.6 µg/mL) and 74 µM (≈ 49.2 µg/mL), respectively. The Activity in [1] came out at 93.4%; in data set [10], 190%; in data set [11] it was 166%; in data set [13], 17%; in [16], 23%; in data set [18] it was 400 nm. Further, the LC100 in [8] was more than 188 µM. Also, the outcome in data set [12], in [15] and in data set [17] was Active. Also, the outcome in data set [14] was inactive.
